From PubChem
APJ antag: antagonists of human APJ apelin receptor; P35414; inhibition, % at 20 µM; CHO-K1 APJ beta-arrestin complementation, luminescence; AID 2521; 0.32% of 330,000 active;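 active = inhibition above about 40% at 20 µM, limit read from the data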;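 note: cells challenged with 10 nM apelin-13 agonist together with compound; plate controls were apelin-13 plus DMSO wells for no effect and DMSO wells lacking apelin-13 for full effect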
APJ ag: APJ receptor agonism. CHO-K1 APJ PathHunter beta-arrestin, luminescence; 0% DMSO wells, 100% apelin. activation, % at 20 µM. 0.11% of 330,000 active. AID 2520;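 active = activation more than six SD over the plate average, tested at 20 µM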;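 note: 0% = DMSO alone and 100% = apelin-13 at 10 nM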
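system = engineered CHO-K1 APJ arrestin reporter cells | input = 1000 cells per well | timing = overnight seeding, 90 min compound at 25 °C, 1 h detection | measured by = enzyme-fragment complementation luminescence | read-out = beta-arrestin recruitment to APJ as agonist activity, luminescent signal | control set = negative DMSO alone, positive Apelin-13 at 10 nM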
EBI2 antag: blocks human EBI2 receptor beta-arrestin signaling. P32249. EBI2 beta-arrestin recruitment, luminescence, 7a,25-OHC stimulated. inhibition, % at 5 µM. 0.81% of 360,000 active. AID 651636; in the data active = inhibition above about 38%;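 note: enzyme fragment complementation signal reports receptor beta-arrestin coupling in cells; 0% = agonist plus DMSO wells and 100% = wells without agonist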
CXCR6 block: CXCR6 (human) receptor inhibition | CHO-K1 PathHunter CXCR6 beta-arrestin, luminescence | inhibition, % at 20 µM | 0.36% of 360,000 active | AID 602244; in the data active = inhibition above about 34%, passing the limit was not always enough;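 note: antagonist mode with CXCL16 agonist at 10 nM final; 0% = 10 nM CXCL16 with DMSO and 100% = unstimulated wells without agonist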
m5-HT2A agonist: mouse HTR2A agonism via beta-arrestin recruitment; activation, % at 7.6 µM; CHO-K1 mHTR2A beta-arrestin complementation, luminescence; percent of 30 µM serotonin response; P35363; 0.66% of 360,000 active;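 active = activation above a run cutoff, the mean activation of all tested compounds plus 3 SD, cut at about 14% in these data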;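 note: 0% = plate median of compound wells and 100% = 30 µM serotonin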
CCR6 antagonist: antagonists of human CCR6 receptor; CHO-K1 CCR6 PathHunter beta-arrestin, luminescence, CCL20-stimulated; AID 493098; 0.49% of 340,000 active; P51684; inhibition, % at 20 µM;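 active = compounds whose inhibition of the agonist-driven luminescence signal at 20 µM reaches about 50%, limit read from the data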;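 note: cells stimulated with CCL20 at 14 nM final; plate controls were DMSO with CCL20 for no effect and DMSO without agonist for full effect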
Target sequence (P51684 whole entry, looked up): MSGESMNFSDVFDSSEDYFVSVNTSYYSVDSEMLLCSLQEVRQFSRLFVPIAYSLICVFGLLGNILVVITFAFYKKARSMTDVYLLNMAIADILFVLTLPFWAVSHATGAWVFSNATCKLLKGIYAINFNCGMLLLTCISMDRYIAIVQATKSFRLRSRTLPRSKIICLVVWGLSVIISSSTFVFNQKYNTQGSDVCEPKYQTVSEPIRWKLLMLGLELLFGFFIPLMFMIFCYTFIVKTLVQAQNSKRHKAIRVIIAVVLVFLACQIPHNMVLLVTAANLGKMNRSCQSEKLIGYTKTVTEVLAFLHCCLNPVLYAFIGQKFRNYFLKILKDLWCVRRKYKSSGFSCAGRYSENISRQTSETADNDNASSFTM
EBI2 conf: EBI2 (human) antagonism, single concentration confirmation. shares compounds with EBI2 antag. inhibition, % at 5 µM. 29% of 2,400 active. EBI2 beta-arrestin luminescence, 7a,25-OHC antagonism;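 active = inhibition of at least 50%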
EBI2 ag: EBI2 agonism counter-screen; 2,400 tested, under 10 active; EBI2-expressing cells, agonist mode, luminescence, 60 min; 0% vehicle, 100% 7α,25-dihydroxycholesterol control; shares compounds with EBI2 antag; activation, % at 5 µM; AID 652000;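 active = activation of at least 50%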
bGal cs: counter-screen for EBI2 antagonists: E. coli beta-galactosidase inhibition | shares compounds with EBI2 antag | purified beta-galactosidase, luminescent Galacton Star, 15 min | 1% of 2,400 active | inhibition, % at 5 µM;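 active = replicate-average signal at least 3 plate SD below neutral wells, shown as high inhibition, flagging enzyme-inhibiting false positives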;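 note: 0% = DMSO wells with enzyme and 100% = wells lacking enzyme; higher means stronger loss of beta-gal luminescence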
* marks the source's active call; other numbers are inactive results; / = not tested or not shown. Hits are enriched below; roughly 2.1% of the tested compounds scored in any of these assays.

SMILES	APJ antag	APJ ag	EBI2 antag	CXCR6 block	m5-HT2A agonist	CCR6 antagonist	EBI2 conf	EBI2 ag	bGal cs
Cc1ccc(C(=O)NNC(=O)CSc2nnc(-c3ccccc3)n2Cc2ccccc2)cc1	11	-3	96*	6	-2	-1	89*	0	4
CSc1c(CC(=O)Nc2ccccc2)n(Cc2ccccc2)c2ccccc12	14	-3	18	4	7	4	/	/	/
C(=C\c1ccccc1)/CN1CCN(C(c2cc3ccccc3o2)c2nnnn2-c2ccc3c(c2)OCCO3)CC1 (stereo unspecified)	/	/	38	11	-7	/	/	/	/
Cc1occc1-c1nnc(SCC(=O)NCCc2ccccc2)n1Cc1ccccc1	-3	-2	90*	7	-6	7	78*	1	6
COc1ccc(-n2c(Cc3cccn3C)nnc2SCC(=O)Nc2ccccc2OC)cc1	8	0	45*	-8	1	6	31	1	10
COc1ccc2c(c1)oc1c(SCc3nc4ccccc4[nH]3)nc(C)nc12	-6	-1	78*	9	-6	8	51*	0	-5
CCN(CC)CCn1c2c(c(SCC(=O)Nc3ccccc3Cl)nc1=O)CCC2	-8	-5	2	-8	-4	7	/	/	/
CCc1ccc(CCC(=O)N2CCN(S(=O)(=O)c3ccc(Br)cc3)CC2)cc1	/	/	88*	10	-2	/	52*	0	-15
CCOC(=O)C1CCCN(C(=O)/C=C/c2ccc(Cl)cc2)C1 (stereo unspecified)	-2	-1	46*	-6	6	19	22	0	-7
NS(=O)(=O)c1cccc(NC(=O)CN2CCN(S(=O)(=O)c3ccc4c(c3)OCCO4)CC2)c1	7	-2	-10	1	0	5	/	/	/
Cc1ccc(C(=O)C(C)OC(=O)c2cc(=O)[nH]c3ccccc23)cc1 (stereo unspecified)	-49	0	6	-4	3	16	/	/	/
COc1cccc(-c2cnc(C(O)c3ccc(C(C)(C)C)cc3)[nH]2)c1 (stereo unspecified)	/	/	20	1	1	/	/	/	/
COc1ccc(-c2c(C)nc(N)nc2-c2ccc(OC)cc2O)cc1	-2	2	74*	-8	-1	7	46	-1	-23
Cc1cccc(OCC(=O)N2CCN(c3nnc(-c4ccccc4)c4ccccc34)CC2)c1	4	-2	55*	14	2	10	29	3	3
Clc1cccc(-c2nnc(SC/C=C/c3ccccc3)n2Cc2ccco2)c1	7	-6	45*	12	-4	16	35	-1	4
Cc1ccc(/C=N/NC(=O)CSc2nnc(-c3ccc(Cl)cc3)n2-c2ccccc2)o1	-215	17	-52	-16	8	-68	/	/	/
CCCC(C(=O)NC1CCCC1)N(Cc1ccccc1)C(=O)c1snc(C(N)=O)c1N (stereo unspecified)	10	0	10	4	-4	10	/	/	/
COc1cc(C(=O)ONC(=O)c2ccc(OC(F)F)cc2)cc(OC)c1OC	-51	8	-5	-16	3	-25	/	/	/
C=CCn1c(OCc2ccccc2)n[nH]c1=S	-7	-3	-6	-7	2	6	/	/	/
O=C(NCc1ccccc1)c1ccc(Oc2ccc(C(=O)NCc3ccccc3)cc2)cc1	-7	-3	47*	-2	-1	-7	21	1	8
COC(=O)c1c(-c2ccsc2)sc2ccc(-c3cc(OC)c(OC)c(OC)c3)cc12	2	-2	55*	3	1	18	6	-1	-7
CCC(C)Sc1ccc([C@@H]2[C@H]3C(=O)N(C)C(=O)[C@H]3[C@]3(C(=O)OC)CCCN23)cc1 (stereo partly specified)	-3	-3	-7	-6	8	9	/	/	/
